SENP6 inh: SENP6 protease inhibition | hit rate 1.8% among 330,000 | inhibition, % at 10 µM | Q9GZR1 | Recombinant SENP6 catalytic domain, aminoluciferin luminescence | AID 2599;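 active = inhibition above about 50% at the single tested dose, limit read from the data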
SENP1 inh: SENP1 (human) catalytic domain inhibition | Q9P0U3 | recombinant SENP1 catalytic domain, CyPet-SUMO1-YPet FRET cleavage | inhibition, % at 10 µM | hit rate 0.21% among 360,000 | AID 624204;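 active = inhibition at least 30% at 10 µM, raw YFP signal under a set limit, fluorescence ratio 0.5 to 1.5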
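Test system: hSENP1 catalytic domain, recombinant; Amount: 20 pM final SENP1 enzyme; Medium: Tris pH 8 buffer plus EDTA, NaCl, BME, BSA, NP40, catalase; Schedule: 50 min enzyme reaction, room temperature, light-protected; Technique: FRET fluorescence in CFP and YFP emission channels; Controls: no-enzyme wells low, DMSO-plus-enzyme wells high control.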
SENP8 block-1: blocks human SENP8 cleavage of Nedd8 substrate | Q96LD8 | recombinant SENP8, Nedd8 substrate fluorescence | inhibition, % at 20 µM | hit rate 0.64% among 360,000; in the data active = inhibition mostly above about 40%, no sharp cut-off; inactive = mostly below about 27%
Target sequence (Q96LD8 whole entry, looked up): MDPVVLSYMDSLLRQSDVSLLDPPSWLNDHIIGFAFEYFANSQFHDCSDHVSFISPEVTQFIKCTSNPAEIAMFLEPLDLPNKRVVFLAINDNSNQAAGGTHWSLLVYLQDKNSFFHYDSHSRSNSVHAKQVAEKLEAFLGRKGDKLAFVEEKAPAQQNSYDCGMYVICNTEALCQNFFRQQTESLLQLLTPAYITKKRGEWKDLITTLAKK
SENP7 inh: SENP7 protease inhibition. Q9BQF6. recombinant SENP7, Z-RLRGG-aminoluciferin luminescence, 40 min. inhibition, % at 5 µM. hit rate 1.5% among 330,000. AID 434973;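 active = inhibition above about 50% at the single test dose, limit read from the data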
Target sequence (Q9BQF6 706-1050 limits assumed): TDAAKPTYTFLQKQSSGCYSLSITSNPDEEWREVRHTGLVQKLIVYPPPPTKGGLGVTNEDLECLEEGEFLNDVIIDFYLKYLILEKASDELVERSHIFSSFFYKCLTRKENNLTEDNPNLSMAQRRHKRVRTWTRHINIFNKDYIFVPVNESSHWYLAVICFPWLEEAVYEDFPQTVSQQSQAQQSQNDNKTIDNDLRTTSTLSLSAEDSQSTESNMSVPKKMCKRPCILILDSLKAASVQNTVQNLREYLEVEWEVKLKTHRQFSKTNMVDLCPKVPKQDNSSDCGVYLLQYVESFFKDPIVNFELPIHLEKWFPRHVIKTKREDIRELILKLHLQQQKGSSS
SENP8 block-2: SENP8 protease inhibition; Q96LD8; purified SENP8, Z-RLRGG-aminoluciferin cleavage, luminescence; inhibition, % at 10 µM; hit rate 1.2% among 330,000; in the data active = inhibition above about 50%
SENP8 inh conf: confirmation of human SENP8 protease inhibitors; shares compounds with SENP8 block-1; purified SENP8, Nedd8-AMC/pro-Nedd8 cleavage fluorescence, 30 min; inhibition, % at 25 µM; hit rate 15% among 1,400; AID 624319; in the data active = inhibition mostly above about 39%, no sharp cut-off; inactive = mostly below about 34%
A number is an active result; – = inactive; · = not tested or not shown. In the library only some 2.5% were active in any assay of this set; here they are far more common.

SMILES	SENP6 inh	SENP1 inh	SENP8 block-1	SENP7 inh	SENP8 block-2	SENP8 inh conf
CSc1nnc(C)c(/C=C/NOCc2cccc(F)c2)n1	–	–	40	–	–	57
CCCCCCN1C=CC=C/C1=C/C=C(C#N)C#N	–	–	50	–	–	–
O=C1NC(=O)/C(=C\c2ccc(OCc3cnc(Cl)s3)cc2)S1	–	–	–	–	–	·
O=C(c1ccc(Cl)cc1)N1CCN(c2ccc([N+](=O)[O-])c(NCc3cccnc3)c2)CC1	–	–	46	–	–	–
Oc1ccc(Br)cc1-c1cc(-c2ccccc2Cl)[nH]n1	–	–	42.1	–	–	–
O=c1cc(CCl)[nH]c2nc3ccccc3n12	–	–	–	–	–	·
CC1(C)CC(=O)c2c(O)cc(OCC(=O)Nc3ccc(S(N)(=O)=O)cc3)cc2O1	–	–	57	–	–	–
NS(=O)(=O)c1ccc(NC(=O)COC(=O)CCNC(=O)NC23CC4CC(CC(C4)C2)C3)cc1	–	–	–	–	–	·
O=C(OCc1ccc(Cl)c(Cl)c1)c1cnccn1	–	–	44.7	–	–	–
CCOc1ccc(N2C(=O)Cc3ccccc3C2=O)cc1	–	–	75	–	–	–
CCOc1ccc(Br)cc1C1=NN(C(C)=O)C(c2ccc([N+](=O)[O-])s2)O1 (centres undefined)	–	–	60	–	–	56
COc1ccccc1CNC(=O)c1ccc2nc(C)c(N(C)Cc3ccc(NC(C)=O)cc3)n2c1	·	–	–	·	·	·
CCc1ccc(NC(=O)C(CC)c2ccccc2)cc1 (centres undefined)	–	–	–	–	–	·
O=C(c1cccn2c(=O)c3ccccc3nc12)N1CCN(c2ccccn2)CC1	–	–	–	–	–	·
COc1ccc(NC(=O)Nc2ccc3c(c2)CCC3)cc1OC	–	–	–	–	–	·
CC(C)C1NCCc2c1sc1ccccc21 (centres undefined)	–	–	43	–	–	–
Cc1nnc(SCc2cc(=O)[nH]c(/N=C(\N)Nc3ccccc3)n2)s1	–	–	–	–	–	·
O=C(NCc1nc2ccccc2[nH]1)C1=C[C@H](C2CC2)C[C@H](OCc2ccc(CO)cc2)O1	–	–	–	–	–	·
C[C@@H]1CN(c2nc3nonc3nc2N2CCSCC2)C[C@H](C)O1	–	–	41	–	–	–
NC(=S)N/N=C/c1ccc(-c2cccc([N+](=O)[O-])c2)o1	–	–	–	–	–	·
COc1cc(C(=O)NC2=C(C#N)CCC2)cc(OC)c1OC	–	–	–	–	–	·
Cc1ccc(S(=O)(=O)Cn2nnnc2C(C(C)C)N2CCSCC2)cc1 (centres undefined)	–	–	–	–	–	·
CCc1nc2c(OCC=C(C)C)cccn2c1N(C)C(=O)c1ccccc1F	·	–	41	·	·	–
CC(C)(C)c1ccc(C(=O)NCCC(=O)Nc2ccc3c(c2)OCCO3)cc1	–	–	–	–	–	·
O=C(O)c1ccccc1CSc1ccccn1	–	–	–	–	–	·
SMILES	SENP6 inh	SENP1 inh	SENP8 block-1	SENP7 inh	SENP8 block-2	SENP8 inh conf
CO/N=C/c1ccc(Sc2ccc(C)cc2)c([N+](=O)[O-])c1	–	–	–	–	–	·
CC(=O)NCC(=O)N[C@@H](CC(=O)OCc1ccccc1)C(=O)OCc1ccccc1	–	–	44	–	–	–
C1CCN(c2nc3nonc3nc2NCC2CCOCC2)CC1	–	–	44	–	–	–
c1ccc(CNCCC(Cc2ccccc2)c2ccco2)cc1 (centres undefined)	–	–	48	–	–	–
CN(C)CCNc1ncnc2c1ncn2[C@H]1CN(Cc2cccs2)C[C@@H](CO)O1	·	–	–	·	·	·
O=C(Nc1cccc(Cl)c1)c1ccc(NCC2CCCO2)c([N+](=O)[O-])c1 (centres undefined)	–	–	44	–	–	–
O=c1[nH]cnc2c1ccn2C1OC(CO)C(O)C1O (centres undefined)	·	–	41	·	·	–
CCc1nc2ccc(C(=O)NCCc3ccccn3)cn2c1N(C)Cc1ccc(N(C)C)cc1	·	–	–	·	·	·
N#Cc1c(N)[nH]c(C(=O)c2ccccc2)c1-c1ccccc1Br	·	–	–	·	·	·
COc1ccc(-c2nn(-c3ccccc3)cc2C=O)cc1[N+](=O)[O-]	–	–	–	–	–	·
COc1ccc(/C=N/Nc2nc(C)c([N+](=O)[O-])c(N(C)c3ccccc3)n2)cc1OC	–	–	53	–	–	–
Cc1c(N=C2N=C(NC(=O)c3cccs3)c3ccccc32)c(=O)n(-c2ccccc2)n1C	–	–	60	–	–	–
Cc1nnc(SCc2ccccc2)nc1/C=C/NOCc1ccc(Cl)cc1Cl	–	–	54	–	–	–
CN1CCN(C2=C(Cl)C(=O)N(C3CCCCC3)C2=O)CC1	–	–	41	–	–	–
CCC(C)N(C)C1CCN(C(=S)Nc2cccc(SC)c2)CC1 (centres undefined)	–	–	43	–	–	–
CCC(=O)Nc1ccc(-c2cc3ccccc3oc2=O)cc1	–	–	–	–	–	·
CC1(OC(=O)C2CCCC2)C(=O)C=C2C=C3CCCCN3C=C2C1=O (centres undefined)	–	–	57	–	–	60
Cn1c(NNC(=O)c2c(F)cccc2F)cc(=O)n(C)c1=O	–	–	48	–	–	48
Cc1ccccc1OCC(=O)NNC(=O)Cn1[nH]c(=O)c2ccccc2c1=O	–	–	–	–	–	·
COc1ccc2c(c1OC)C(=O)OC2N1C(=O)CC[C@H]1C(=O)Nc1ccc2c(c1)OCO2 (some centres undefined)	–	–	44	–	–	–
Nc1cc([N+](=O)[O-])cc2oc(-c3ccccc3)cc12	–	34	36	–	–	–
CSCCC(NC(=O)c1ccccc1Br)C(=O)N1CCCC(C(F)(F)F)C1 (centres undefined)	–	–	–	–	–	·
COc1ccc(NS(=O)(=O)c2cc(N)ccc2N2CCOCC2)cc1	–	–	–	–	–	·
COCc1cc([C@@H]2C[C@H]3CN(c4ccccc4)C(=O)[C@]34CCCN24)ccc1OC	–	–	42	–	–	–
O=C(Nc1cccc(O)c1)c1cccc(C(=O)Nc2cccc(O)c2)c1	–	–	–	–	–	·
Cc1cc(N2C(=O)Cc3ccccc3C2=O)ccc1C(C)C	–	–	78	–	–	–
CN(C)c1cc(Nc2cccc(O)c2)c([N+](=O)[O-])c2nonc12	–	–	45	–	–	–
CC(=O)Oc1cccc(/C=C2\C=C(c3ccc(C)cc3)OC2=O)c1	–	–	–	–	–	·

Screens from PubChem.
